Laboratory results: ChEMBL document CHEMBL4706580, “4-Amino-1,2,4-triazole-3-thione-derived Schiff bases as metallo-β-lactamase inhibitors” (Eur J Med Chem, 2020)
Calls of active or inactive are those of the source. The calls are words filed in the database; no cut-off is given here.

What was measured:
[1] = Inhibition of beta-lactamase CphA (unknown origin) expressed in Escherichia coli BL21(DE3) using imipenem as substrate by measuring substrate hydrolysis at 100 uM by spectrophotometric analysis
Method in brief: (§1)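 Enzyme 0.2–0.8 nM in 15 mM cacodylate pH 6.5, no added zinc, pre-incubated 30 min at 21 °C with inhibitor (100 μM screen). Imipenem substrate added from 10 mM stock; hydrolysis at 300 nm, 30 °C. Residual activity vs three uninhibited samples; Ki (1–100 μM inhibitor) by Hanes linearization, competitive model. Triplicate.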

[2] = Inhibition of beta-lactamase IMP-1 (unknown origin) expressed in Escherichia coli BL21(DE3) using imipenem as substrate by measuring substrate hydrolysis at 100 uM by spectrophotometric analysis
Method in brief: (§2)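 Purified enzyme (overproduced in E. coli BL21(DE3), pET-9a; ion-exchange and gel filtration), 1-70 nM final. Reporter substrate 150 μM imipenem, read at 300 nm, 30 °C, 50 mM HEPES pH 7.5. Single-point screen at 100 or 200 μM; Ki from v0/vi vs [I] (0.5–1,000 μM final) assuming competitive inhibition, or Dixon plot. Triplicate.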

[3] = Inhibition of beta-lactamase NDM-1 (unknown origin) expressed in Escherichia coli LZ2310 assessed as potentiation of ceftazidime antibacterial activity by measuring ceftazidime induced diameter of inhibition zone at 40 uM incubated for 18 hrs by disk diffusion method (reference value: 15 mm)
Method in brief: (§3)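 Efflux-deficient E. coli LZ2310 (NorE, MdfA, AcrA knocked out) carrying pLB-II with the cloned MBL gene. Mueller-Hinton, CLSI disk diffusion; antibiotic disks (30 µg cefoxitin for VIM-2, 10 µg ampicillin for VIM-4, 30 µg ceftazidime for NDM-1/IMP-1) loaded with inhibitor in DMSO (≤15 µL). Zone diameter after 18 h, 35 ± 1 °C; DMSO and 220 µg EDTA controls. Triplicate.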

[4] = Inhibition of beta-lactamase VIM2 (unknown origin) expressed in Escherichia coli BL21(DE3) using imipenem as substrate by measuring substrate hydrolysis at 100 uM by spectrophotometric analysis; method in brief: as §2
[5] = Inhibition of beta-lactamase VIM4 (unknown origin) expressed in Escherichia coli BL21(DE3) using imipenem as substrate by measuring substrate hydrolysis at 100 uM by spectrophotometric analysis; method in brief: as §2
[6] = Inhibition of beta-lactamase L1 (unknown origin) expressed in Escherichia coli BL21(DE3) using nitrocefin as substrate by measuring substrate hydrolysis at 100 uM preincubated for 30 mins by spectrophotometric analysis
Method in brief: (§4)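 Enzyme 0.2–0.8 nM in 25 mM HEPES pH 7.5 with 50 μM ZnCl2 final, pre-incubated 30 min at 21 °C with inhibitor (100 μM screen). Nitrocefin 100 μM final, read at 482 nm, 30 °C. Residual activity vs three uninhibited samples; Ki (1–100 μM inhibitor) from Hanes linearization, competitive model. Triplicate.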

[7] = Inhibition of beta-lactamase L1 (unknown origin) expressed in Escherichia coli BL21(DE3) using nitrocefin as substrate by measuring substrate hydrolysis at 200 uM preincubated for 30 mins by spectrophotometric analysis
[8] = Inhibition of beta-lactamase VIM4 (unknown origin) expressed in Escherichia coli BL21(DE3) using imipenem as substrate by measuring substrate hydrolysis at 200 uM by spectrophotometric analysis; method in brief: as §2
[9] = Inhibition of beta-lactamase VIM2 (unknown origin) expressed in Escherichia coli BL21(DE3) using imipenem as substrate by measuring substrate hydrolysis at 200 uM by spectrophotometric analysis; method in brief: as §2
[10] = Inhibition of beta-lactamase VIM-2 (unknown origin) expressed in Escherichia coli LZ2310 assessed as potentiation of cefoxitin antibacterial activity by measuring cefoxitin induced diameter of inhibition zone at 40 uM incubated for 18 hrs by disk diffusion method (reference value: 14 mm); method in brief: as §3
[11] = Inhibition of beta-lactamase CphA (unknown origin) expressed in Escherichia coli BL21(DE3) using imipenem as substrate by measuring substrate hydrolysis by spectrophotometric analysis; method in brief: as §1
[12] = Inhibition of beta-lactamase IMP-1 (unknown origin) expressed in Escherichia coli BL21(DE3) using imipenem as substrate by measuring substrate hydrolysis by spectrophotometric analysis; method in brief: as §2
[13] = Inhibition of beta-lactamase NDM1 (unknown origin) expressed in Escherichia coli BL21(DE3) using cefotaxime/nitrocefin as substrate by measuring substrate hydrolysis at 200 uM by spectrophotometric analysis
[14] = Inhibition of beta-lactamase NDM1 (unknown origin) expressed in Escherichia coli BL21(DE3) using cefotaxime/nitrocefin as substrate by measuring substrate hydrolysis at 100 uM by spectrophotometric analysis
[15] = Inhibition of beta-lactamase VIM-4 (unknown origin) expressed in Escherichia coli LZ2310 assessed as potentiation of ampicillin antibacterial activity by measuring ampicillin induced diameter of inhibition zone at 40 uM incubated for 18 hrs by disk diffusion method (reference value: 6 mm); method in brief: as §3
[16] = Inhibition of beta-lactamase VIM2 (unknown origin) expressed in Escherichia coli BL21(DE3) using imipenem as substrate by measuring substrate hydrolysis by spectrophotometric analysis; method in brief: as §2
[17] = Inhibition of beta-lactamase VIM4 (unknown origin) expressed in Escherichia coli BL21(DE3) using imipenem as substrate by measuring substrate hydrolysis by spectrophotometric analysis; method in brief: as §2
[18] = Inhibition of beta-lactamase L1 (unknown origin) expressed in Escherichia coli BL21(DE3) using nitrocefin as substrate by measuring substrate hydrolysis preincubated for 30 mins by spectrophotometric analysis; method in brief: as §4
[19] = Inhibition of beta-lactamase IMP-1 (unknown origin) expressed in Escherichia coli LZ2310 assessed as potentiation of ceftazidime antibacterial activity by measuring ceftazidime induced diameter of inhibition zone at 40 uM incubated for 18 hrs by disk diffusion method (reference value: 9 mm); method in brief: as §3
[20] = Inhibition of beta-lactamase CphA (unknown origin) expressed in Escherichia coli BL21(DE3) using imipenem as substrate by measuring substrate hydrolysis at 200 uM by spectrophotometric analysis
[21] = Inhibition of beta-lactamase NDM1 (unknown origin) expressed in Escherichia coli BL21(DE3) using cefotaxime/nitrocefin as substrate by measuring substrate hydrolysis by spectrophotometric analysis
Method in brief: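 His-tagged enzyme from E. coli BL21(DE3) pET-15b, affinity-purified, 1-70 nM final. Reporter substrate 120 μM cefotaxime (260 nm) or 100 μM nitrocefin (482 nm), 30 °C, 50 mM HEPES pH 7.5. Inhibitor 0.5–1,000 μM final; competitive Ki from v0/vi vs [I] slope or Dixon plot. Triplicate.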

[22] = Inhibition of beta-lactamase IMP-1 (unknown origin) expressed in Escherichia coli BL21(DE3) using imipenem as substrate by measuring substrate hydrolysis at 200 uM by spectrophotometric analysis; method in brief: as §2

Row | inhibition [1] | inhibition [2] | inhibition zone (IZ) [3] [mm] | inhibition [4] | inhibition [5] | inhibition [6] | inhibition [9] | inhibition zone (IZ) [10] [mm] | inhibition [13] | inhibition [14] | inhibition zone (IZ) [19] [mm] | inhibition [22] | SMILES | Ki [11] [µM] | Ki [12] [µM] | Ki [16] [µM] | Ki [17] [µM] | Ki [18] [µM] | Ki [21] [µM] | further results
1 | inactive | 33% | – | 30% | 60% | 40% | – | – | inactive | inactive | – | – | Oc1ccc(/C=N/n2c(COc3ccc4ccccc4c3)n[nH]c2=S)c(O)c1 | – | – | – | – | – | – | inhibition [20]: inactive
2 | 42% | 35% | 15 | – | – | 60% | – | 14 | – | – | – | – | O=C(O)c1ccccc1/C=N/n1c(COc2ccc3ccccc3c2)n[nH]c1=S | – | – | 2 | 3 | – | 2.4 | –
3 | – | inactive | 15 | – | – | – | – | – | – | – | – | inactive | O=C(O)c1ccccc1/C=N/n1c(CC(c2ccccc2)c2ccccc2)n[nH]c1=S | 15 | – | 25.4 | 5.6 | 2.4 | 2.7 | –
4 | – | 62% | 15 | – | – | – | – | 14 | – | – | – | – | O=C(O)c1ccccc1/C=N/n1c(-c2ccc(OCc3ccccc3)cc2)n[nH]c1=S | – | – | 0.9 | 1 | 0.4 | 2.8 | –
5 | – | inactive | 15 | – | – | – | – | 14 | – | – | 9 | inactive | O=C(O)c1ccccc1/C=N/n1c(C(c2ccccc2)c2ccccc2)n[nH]c1=S | 13 | – | – | 9 | 0.1 | 4.1 | –
6 | 50% | 37% | 15 | – | 56% | – | – | 14 | inactive | inactive | – | – | O=C(O)c1ccccc1/C=N/n1c(CCc2ccccc2)n[nH]c1=S | – | – | 7 | – | 4 | – | –

Second part, the compound before the results:

Row | SMILES | inhibition [1] | inhibition [2] | inhibition zone (IZ) [3] [mm] | inhibition [4] | inhibition [5] | inhibition [6] | inhibition [9] | inhibition zone (IZ) [10] [mm] | inhibition [13] | inhibition [14] | inhibition zone (IZ) [19] [mm] | inhibition [22] | Ki [11] [µM] | Ki [12] [µM] | Ki [16] [µM] | Ki [17] [µM] | Ki [18] [µM] | Ki [21] [µM] | further results
7 | S=c1[nH]nc(CC(c2ccccc2)c2ccccc2)n1/N=C/c1ccc(OCc2ccccc2)cc1 | 30% | 30% | 15 | inactive | inactive | inactive | inactive | – | – | – | – | – | – | – | – | – | – | – | inhibition [7]: inactive; inhibition [8]: inactive
8 | Cc1ccccc1-c1n[nH]c(=S)n1/N=C/c1cccc(-c2cccc(C(=O)O)c2)c1 | – | – | – | – | – | – | – | 14 | inactive | inactive | 9 | – | 40 | 9 | 1.1 | 0.3 | 0.9 | – | inhibition zone (IZ) [15]: 6 mm
9 | Cc1ccccc1-c1n[nH]c(=S)n1/N=C/c1ccccc1[N+](=O)[O-] | – | – | – | inactive | – | – | inactive | – | inactive | inactive | 9 | – | 5 | 11 | – | 2.4 | 30 | – | inhibition zone (IZ) [15]: 6 mm
10 | Oc1ccc(/C=N/n2c(-c3cccc4ccccc34)n[nH]c2=S)c(O)c1 | – | – | – | inactive | 32% | – | inactive | – | inactive | inactive | 10 | – | 4 | 10 | – | – | 2 | – | inhibition zone (IZ) [15]: 6 mm
11 | S=c1[nH]nc(-c2cccc3ccccc23)n1/N=C/c1ccc(OCc2ccccc2)cc1 | – | – | – | inactive | – | – | inactive | 14 | inactive | inactive | 9 | – | 4 | 0.1 | – | 2.4 | 30 | – | –
12 | COc1ccc(/C=N/n2c(-c3ccccc3C)n[nH]c2=S)c(O)c1 | – | – | – | 58% | 55% | 55% | – | – | – | 32% | 9 | – | 32 | 9 | – | – | – | – | –
13 | S=c1[nH]nc(-c2ccc(Cl)cc2)n1/N=C/c1ccc(OCc2ccccc2)cc1 | – | inactive | 15 | inactive | inactive | 40% | inactive | – | – | – | – | inactive | – | – | – | – | – | 4.1 | inhibition [8]: inactive
14 | O=C(O)c1ccccc1/C=N/n1c(-c2cccc(C(F)(F)F)c2)n[nH]c1=S | 35% | – | 15 | inactive | – | 40% | inactive | – | – | – | – | 50% | – | – | – | 1.6 | – | – | –
15 | Cc1ccccc1-c1n[nH]c(=S)n1/N=C/c1ccc(C(=O)O)cc1 | – | – | – | – | 57% | 59% | – | 14 | inactive | inactive | 9 | – | 31 | 11 | 11 | – | – | – | –
16 | Oc1ccc(/C=N/n2c(Cc3ccccc3)n[nH]c2=S)c(O)c1 | inactive | 37% | – | 30% | 47% | 46% | – | – | inactive | inactive | – | – | – | – | – | – | – | – | inhibition [20]: inactive
17 | O=C(O)c1ccccc1/C=N/n1c(-c2ccncc2)n[nH]c1=S | inactive | 45% | – | – | 73% | 32% | – | – | 50% | – | – | – | – | – | – | – | – | – | inhibition [20]: inactive
18 | Oc1ccc(/C=N/n2c(-c3cccc(F)c3)n[nH]c2=S)c(O)c1 | – | inactive | 15 | inactive | – | 25% | inactive | – | – | – | – | inactive | – | – | – | 4 | – | 11.7 | –
19 | S=c1[nH]nc(-c2cccc(Cl)c2)n1/N=C/c1ccc(OCc2ccccc2)cc1 | – | inactive | 15 | inactive | 35% | 60% | inactive | – | – | – | – | inactive | – | – | – | – | – | 6.7 | –
